According to paper PMC3855573 (Biochemistry, 2013):
Several values for one entry are separate records, joined by “and”; a condition that tells them apart may be missing. Equal entries are not always repeated. Where two headings read alike, the source gives them in different places.

Assays:
MV FlAsH = MV FlAsH (Gallus gallus, UniProt Q02440, D297C/G292C/I296C/S293C/V295G); test: Actin-activated steady-state ATPase, NADH coupled assay; type: biochemical, chicken; conditions: 20 μM actin, 25°C
acto-MV FlAsH = acto-MV FlAsH (Gallus gallus, UniProt Q02440, D297C/G292C/I296C/S293C/V295G); test: Mg dependence of ADP release rate constants; type: binding, chicken; conditions: read-out: KD.Mg, Eq. 14
Outline: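 Acto-MV FlAsH·mantdADP (final 0.25 μM MV FlAsH, 0.5 μM actin, 10 μM mantdADP) stopped-flow mixed with 1 mM ATP at 25°C. Buffer: K50TCEP, pH 7.0, with 0.5–10 mM MgCl2; free Mg calculated from stability constants. FRET read with 365 nm excitation and 515 nm long-pass emission. Biexponential rate constants vs free Mg fitted to Eq. 14 to extrapolate Mg-free and Mg-saturated values and KD.Mg.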

[1] = read-out: KD of Mg for free ADP; previously determined; cited from earlier work

Row | actin-activated ATPase rate (MV FlAsH; K50 buffer containing 4 mM EDTA (Mg free)) [s⁻¹] | Kd (acto-MV FlAsH; actomyosin V strong ADP binding conformation) [µM] | Kd (acto-MV FlAsH; actomyosin V weak ADP binding conformation) [µM] | reduction in actin-activated ATPase activity (MV FlAsH; high free Mg (3–9 mM) versus low free Mg (0.1–0.3 mM)) | SMILES | Kd [1] [µM]
1 | 0.06 | – | – | – | O=C(O)CN(CCN(CC(=O)O)CC(=O)O)CC(=O)O [EDTA, reference compound] | –
2 | – | 900 ± 400 | 600 ± 300 | 50–60% and 60% | [Mg+2] [Mg, magnesium] | 350 ± 300
